# Bioassay records (PubChem BioAssay)
# rCAG binder – molecules binding r(CAG) RNA repeats; r(CAG) RNA repeat, TO-PRO-1 dye displacement fluorescence; inhibition, % at 3 µM; 370,000 tested, 1.3% active;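 active means inhibition above the plate cutoff, the mean of all test compounds on that plate plus 3 SD, cut at about 35% in these data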;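 further: 0% = DMSO alone and 100% = 100 µM mitoxantrone as full dye displacement; higher means more dye released from RNA so lower well fluorescence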
# DAGLB inhibitor – blocks human DAGLB lipase activity; Q8NCG7; HEK293T DAGLB membrane lysate, EnzChek fluorogenic substrate; inhibition, % at 5.17 µM; 340,000 tested, 0.059% active; AID 504411; in the data active means inhibition above about 34%;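 further: 0% = enzyme with vehicle and 100% = wells lacking enzyme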
# PRMT1 inh – inhibitors of human PRMT1. 370,000 tested, 1.3% active. inhibition, % at 2.79 µM. Q99873. recombinant PRMT1, activity-based probe fluorescence polarization;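 active means inhibition above about 21% made by adding two undisclosed values, limit read from the data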
# Target sequence (Q99873 whole entry, looked up): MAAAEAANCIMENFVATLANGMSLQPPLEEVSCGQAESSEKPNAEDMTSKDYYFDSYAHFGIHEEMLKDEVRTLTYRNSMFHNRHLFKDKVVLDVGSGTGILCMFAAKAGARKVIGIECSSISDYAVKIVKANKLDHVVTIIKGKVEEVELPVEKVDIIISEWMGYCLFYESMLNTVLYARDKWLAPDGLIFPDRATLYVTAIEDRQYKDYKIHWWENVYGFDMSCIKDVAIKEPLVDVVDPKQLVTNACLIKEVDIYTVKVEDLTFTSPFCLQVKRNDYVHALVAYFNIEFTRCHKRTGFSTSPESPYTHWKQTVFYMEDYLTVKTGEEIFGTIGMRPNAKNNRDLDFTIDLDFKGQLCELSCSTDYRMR
# ABHD4 inh – inhibits mouse alpha/beta hydrolase domain 4 | Q8VD66 | purified mABHD4, FP-Rh probe fluorescence polarization | inhibition, % at 8.92 µM | 370,000 tested, 0.54% active | AID 720543;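 active means inhibition exceeding the mean over every tested compound plus 3 SD, cut at about 30% in these data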;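 further: 0% = plate median of compound wells and 100% = S159A mutant with DMSO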
# Target sequence (Q8VD66 whole entry, looked up, the tested form may be a part): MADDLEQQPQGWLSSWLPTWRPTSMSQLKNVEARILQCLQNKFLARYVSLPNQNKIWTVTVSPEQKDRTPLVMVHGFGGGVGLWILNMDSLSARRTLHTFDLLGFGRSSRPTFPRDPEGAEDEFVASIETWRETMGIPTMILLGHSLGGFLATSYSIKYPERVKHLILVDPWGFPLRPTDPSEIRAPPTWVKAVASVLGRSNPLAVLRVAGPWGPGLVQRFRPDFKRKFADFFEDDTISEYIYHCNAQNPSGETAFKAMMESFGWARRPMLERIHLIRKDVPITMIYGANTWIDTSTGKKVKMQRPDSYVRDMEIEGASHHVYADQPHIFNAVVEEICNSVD
#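 system = mouse ABHD4 enzyme, wild type | medium = HEPES pH 7.0, NaCl, Pluronic buffer | also added = FP-Rh probe | incubation = Enzyme–compound pre-incubation 45 min, then probe 60 min, both 25 °C | technique = fluorescence polarization, excitation 525 nm, emission 598 nm, BODIPY TMR filters | controls = S159A mutant high control, sample median low control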
# HTRA1 inh – HTRA1 (human) protease inhibition. 340,000 tested, 0.5% active. AID 504803. Q92743. inhibition, % at 5.96 µM. recombinant HTRA1, FP-rhodamine activity-based probe, fluorescence polarization; in the data active means inhibition above about 36%;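 further: 0% = enzyme with DMSO and 100% = wells lacking enzyme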
# LEDGF integ inh – blocks HIV-1 LEDGF/p75-dependent DNA integration | 370,000 tested, 0.64% active | TR-FRET IN-LEDGF/p75 DNA integration, Eu/Cy5 | inhibition, % at 3.7 µM;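 active means inhibition above the screen-wide mean plus 3 SD, cut at about 13% in these data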;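 further: signal is the Cy5 over europium emission ratio at 671 and 618 nm; 0% = plate median of compound wells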
# rCAG binder conf – r(CAG) RNA repeat binding, confirmation. shares compounds with rCAG binder. TO-PRO-1 dye displacement fluorescence. inhibition, % at 3 µM. 4,300 tested, 70% active. AID 652065;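 active means inhibition above a per-plate cutoff, the mean inhibition of sample wells plus 3 SD, cut at about 35% in these data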;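 further: loss of TO-PRO-1 fluorescence as compound displaces dye from 1x1 AA loop RNA; 0% = DMSO only wells and 100% = 100 µM mitoxantrone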
# dCAG dye counter – DNA CAG dye complex inhibition counter-screen. shares compounds with rCAG binder. d(CAG) DNA oligo TO-PRO-1 dye displacement, fluorescence. inhibition, % at 3 µM. 4,300 tested, 94% active. AID 652068;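 active means inhibition above its plate's cutoff, the mean test-well inhibition plus 3 SD, cut at about 4.8% in these data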;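 further: 0% = DNA dye mix with DMSO and 100% = 100 µM mitoxantrone; hits displace the dye from DNA and so lower well fluorescence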
# DNA CAG DR – disrupts DNA CAG TO-PRO-1 complex in dose response; 250 tested, 20% active; shares compounds with rCAG binder; DNA CAG/GTC duplex TO-PRO-1 dye displacement fluorescence; IC50, µM; AID 686960; in the data active means IC50 below about 10 µM
# PRMT1 inh conf – PRMT1 (human) inhibition, FP confirmation; shares compounds with PRMT1 inh; recombinant His-PRMT1, activity-based probe fluorescence polarization; inhibition, % at 2.79 µM; 3,300 tested, 42% active;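 active means mean inhibition across replicates above the hit cutoff derived for the earlier primary screen, cut at about 22% in these data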
# ABHD4 confirm – ABHD4 (mouse) inhibition, FP confirmation. inhibition, % at 8.92 µM. 1,800 tested, 55% active. shares compounds with ABHD4 inh. purified mABHD4, FP-Rh probe fluorescence polarization;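 active means mean inhibition across replicates above the hit cutoff set in the primary screen, cut at about 30% in these data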;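 further: 0% = wild-type ABHD4 with DMSO and 100% = catalytically dead S159A mutant with DMSO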
# IN multimer act – counter-screen for LEDGF/p75 integration inhibitors: HIV-1 integrase multimerization activators; shares compounds with LEDGF integ inh; TR-FRET HIV-1 integrase multimerization, biochemical; activation, % at 7.7 µM; 2,000 tested, 17% active; AID 1053131; in the data active means activation above about 8.9%
# TR-FRET interf – counter-screen for LEDGF/p75 integration inhibitors: TR-FRET optical interference; shares compounds with LEDGF integ inh; TR-FRET optical interference counterscreen, HIV-1 IN multimerization; inhibition, % at 7.7 µM; 2,000 tested, under 10 active; AID 1053135;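 active means inhibition above the mean over all tested compounds plus 3 SD, which no compound reached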;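 further: 0% = integrase with antibodies and DMSO and 100% = antibodies without integrase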
# LEDGF integ conf – LEDGF/p75-dependent HIV-1 integration inhibition, confirmation. shares compounds with LEDGF integ inh. TR-FRET LEDGF/p75-dependent HIV-1 integration, biochemical. inhibition, % at 3.7 µM. 2,000 tested, 36% active. AID 1053136; in the data active means inhibition above about 14%
# Active calls of the source: *; i = inactive; x = no result shown. Hits are enriched below; roughly 3.2% of the tested compounds scored in any of these assays.
SMILES,rCAG binder,DAGLB inhibitor,PRMT1 inh,ABHD4 inh,HTRA1 inh,LEDGF integ inh,PRMT1 inh conf,others
O=C(O)c1ccccc1NS(=O)(=O)c1cccc(C(F)(F)F)c1,15,5,-3,3,-6,-3,x,
O=C(Nc1nncs1)c1cc(-c2ccco2)nc2ccccc12,48*,3,36*,3,2,12,9,rCAG binder conf=16;dCAG dye counter=7.1*
COc1ccc(/C=N/NC(=O)CCCOc2ccc(Cl)cc2Cl)cc1[N+](=O)[O-],2,-2,0,1,0,3,x,
Cc1ccc(/C=C/C(=O)Nc2ccc(Oc3ccccc3)cc2)o1,8,-8,16,-25,-40,-1,x,
COc1cc(C(=O)Nc2ccc(C(=O)NCC3CCCO3)cc2)cc(OC)c1OC (configuration not stated),-8,0,-2,0,0,-4,x,
O=C(NN1C(=O)/C(=C/C=C/c2ccco2)SC1=S)c1ccncc1,77*,x,53*,49*,x,83*,52*,rCAG binder conf=81*;dCAG dye counter=48*;ABHD4 confirm=13;IN multimer act=47*;TR-FRET interf=-165;LEDGF integ conf=83*
CCOC(=O)N(C)c1c(CC)nc2c(OCC(=O)C(C)(C)C)cccn12,-2,x,2,0,x,1,x,
CN(CCC#N)C(=O)COC(=O)c1c2c(nc3ccccc13)/C(=C/c1ccco1)CC2,69*,0,41*,42*,19,79*,29*,rCAG binder conf=52*;dCAG dye counter=28*
Cc1ccc(S(=O)(=O)CCc2nnc(NC(=O)c3cccs3)s2)cc1,0,-4,0,9,-3,1,x,
CC1CCN(C(=O)c2[nH]cnc2C(=O)NCCCCCNC(=O)OC(C)(C)C)CC1,-11,0,-1,-1,1,0,x,
CCCN(CCC)C(=O)c1cn(C)c2ccc(S(=O)(=O)N3CCCC3)cc2c1=O,-5,-1,2,1,-3,-3,x,
CCC(=O)N(C1=C(NC(C)C)C(=O)c2ccccc2C1=O)C(C)C,-1,-1,6,9,2,-2,x,
O=C(Nc1ccc(C(=O)O)cc1)/C(=C\c1ccco1)NC(=O)c1ccccc1Cl,43*,2,12,7,4,17*,x,rCAG binder conf=6;dCAG dye counter=2;IN multimer act=2;TR-FRET interf=-11;LEDGF integ conf=2
O=C(/C=C/c1cccs1)Nc1scc(-c2ccccc2)c1C(=O)O,37*,15,13,-22,-32,23*,x,rCAG binder conf=36*;dCAG dye counter=11*;IN multimer act=2;TR-FRET interf=-8;LEDGF integ conf=35*
Cc1nn(Cc2c(F)c(F)c(F)c(F)c2F)c(C)c1NC(=O)c1ccc(COc2ccc(F)cc2)o1,-5,-5,-1,-10,-22,-2,x,
O=C(N/N=C/C=C/c1ccco1)/C(=C/c1ccccc1)NC(=O)c1ccccc1,38*,4,30*,3,14,18*,16,rCAG binder conf=21;dCAG dye counter=13*;IN multimer act=8;TR-FRET interf=-39;LEDGF integ conf=29*
CCOC(=O)C1(CCCc2ccccc2)CCN(Cc2cnc(C)s2)CC1,-11,-3,-8,-2,-4,0,x,
O=C(CCCN1C(=O)/C(=C/c2ccco2)SC1=S)Nc1cccc(C(=O)O)c1,68*,6,33*,29,14,46*,14,rCAG binder conf=45*;dCAG dye counter=17*;IN multimer act=3;TR-FRET interf=-17;LEDGF integ conf=26*
Cc1ccc(Cc2c(-c3ccc(Br)cc3)nc3ccc(Cl)cn23)cc1,41*,x,-2,-19,x,14*,x,rCAG binder conf=12;dCAG dye counter=10*;IN multimer act=0;TR-FRET interf=1;LEDGF integ conf=0
CCOc1cc(/C=N\NC(=O)c2ccc(C)nc2)ccc1OC(=O)c1ccc(F)cc1,-1,2,3,-4,2,-7,x,
CCCS(=O)(=O)NC(=O)C1(C)CCCN(C(=O)c2ccc(OC)cc2OC)C1 (configuration not stated),3,x,-3,6,x,-2,x,
O=C(/C=C/c1ccco1)NC(=S)Nc1ccc(Cl)cn1,39*,5,29*,12,7,6,-3,rCAG binder conf=14;dCAG dye counter=6.9*
O=C(Nc1nc(-c2ccco2)c(-c2ccco2)s1)C1CCC1,37*,2,35*,13,10,17*,19,rCAG binder conf=21;dCAG dye counter=11*;IN multimer act=2;TR-FRET interf=-9;LEDGF integ conf=21*
COc1cc(N)c(Cl)cc1C(=O)NC1CCN(Cc2ccccc2)CC1,0,4,3,8,3,-1,x,
COc1cc(/C=C2\C(=O)N(c3ccc(NC(C)=O)cc3)N=C2c2ccccc2)ccc1O,83*,12,16,14,7,44*,x,rCAG binder conf=70*;dCAG dye counter=31*;DNA CAG DR=i;IN multimer act=4;TR-FRET interf=-21;LEDGF integ conf=-1
SMILES,rCAG binder,DAGLB inhibitor,PRMT1 inh,ABHD4 inh,HTRA1 inh,LEDGF integ inh,PRMT1 inh conf,others
Cc1cc(C(=O)O)ccc1N/C=C1\CCCC(C)C1=O (configuration not stated),5,0,1,4,0,-1,x,
CC1=C(C#N)C(=O)NC(=O)/C1=C\c1ccc(-c2ccc(C)cc2[N+](=O)[O-])o1,43*,7,10,32*,18,4,x,rCAG binder conf=73*;dCAG dye counter=34*;DNA CAG DR=5.1*;ABHD4 confirm=33*
CCOC(=O)NC(=O)/C(C#N)=N\Nc1cccc(Cl)c1,22,8,-3,4,-5,6,x,
Fc1ccc(-c2nc3c(Cl)cc(C(F)(F)F)cn3c2Cc2cccc(F)c2)cc1,6,x,-4,-19,x,3,x,
O=C(/C=C/c1ccc([N+](=O)[O-])cc1)/C=C/c1ccco1,47*,10,40*,39*,33,22*,60*,rCAG binder conf=25;dCAG dye counter=12*;ABHD4 confirm=33*;IN multimer act=0;TR-FRET interf=-1;LEDGF integ conf=47*
O=[N+]([O-])c1cc(Br)c(Nc2ccccc2)c([N+](=O)[O-])c1,1,0,-2,1,-11,10,x,
CC(C)N1C(=O)S/C(=C\c2ccc(-c3ccc(Cl)c(C(=O)O)c3)o2)C1=O,51*,8,52*,26,-17,37*,8,rCAG binder conf=47*;dCAG dye counter=16*;IN multimer act=1;TR-FRET interf=-4;LEDGF integ conf=5
O=C(O)c1ccc(NC2=C/C(=N/S(=O)(=O)c3ccccc3)c3ccccc3C2=O)cc1,61*,14,6,48*,34,49*,x,rCAG binder conf=38*;dCAG dye counter=11*;ABHD4 confirm=66*;IN multimer act=7;TR-FRET interf=-23;LEDGF integ conf=72*
Cc1[nH]n(-c2ccccc2)c(=O)c1C(c1cccc([N+](=O)[O-])c1O)c1c(C)[nH]n(-c2ccccc2)c1=O,79*,17,4,12,1,26*,x,rCAG binder conf=46*;dCAG dye counter=13*;IN multimer act=8;TR-FRET interf=-41;LEDGF integ conf=1
CCN(CC)CCN(C(=O)c1ccc2c(c1)OCCO2)c1nc2ccc(C)cc2s1,-7,-2,2,4,-26,0,x,
